Test results as given in ChEMBL document CHEMBL4011627, “Hepatitis C Virus NS3/4A Protease Inhibitors Incorporating Flexible P2 Quinoxalines Target Drug Resistant Viral Variants” (J Med Chem, 2017).

How the values were obtained:
[1] = Inhibition of HCV genotype 1a NS3/4A protease using Ac-DE-Dap(QXL 520)-EE-Abu-psi-[COO]AS-C(5-FAMsp)-NH2 as substrate preincubated for 1 hr followed by substrate addition; parameters: species or system Hepatitis C virus subtype 1a
Summary of the method: (§1)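 Protease domain at 2 nM preincubated 1 h at room temperature with inhibitor titrations (at least 12 concentrations) in 50 mM Tris, 5% glycerol, 10 mM DTT, 0.6 mM LDAO, 4% DMSO. Reaction started with fluorogenic substrate (200 nM final) and followed kinetically (ex 485/em 530 nm). Three independent data sets, fit globally to the Morrison equation for Ki.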

[2] = tested on: Hepatitis C virus; test: Antiviral activity against HCV genotype 1b Con1 harboring HCV genotype 1a H77 NS3 infected in human HuH7 cells assessed as inhibition of viral replication after 96 hrs by luciferase reporter gene assay; assay type: functional, cell-based, Hepacivirus hominis; conditions: genotype 1b Con1, Huh-7, 96 h
[3] = Inhibition of HCV genotype 3a NS3/4A protease using Ac-DE-Dap(QXL520)-EE-Abu-psi-[COO]AS-C(5-FAMsp)-NH2 as substrate preincubated for 1 hr followed by substrate addition; parameters: species or system Hepatitis C virus subtype 3a; summary of the method: as §1
[4] = tested on: Hepatitis C virus; test: Antiviral activity against HCV genotype 1b Con1 harboring HCV genotype 1a H77 NS3 D168A mutant infected in human HuH7 cells assessed as inhibition of viral replication after 96 hrs by luciferase reporter gene assay; assay type: functional, cell-based, Hepacivirus hominis; conditions: genotype 1b Con1, Huh-7, 96 h
[5] = target: Hepatitis C virus serine protease, NS3/NS4A (Hepatitis C virus, UniProt A3EZI9+D2K2A8, D168A); test: Inhibition of HCV genotype 1a NS3/4A protease D168A mutant using Ac-DE-Dap(QXL 520)-EE-Abu-psi-[COO]AS-C(5-FAMsp)-NH2 as substrate preincubated for 1 hr followed by substrate addition; parameters: species or system Hepatitis C virus subtype 1a
Summary of the method: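 NS3/4A protease domain at 2 nM pre-incubated 1 h at room temperature with increasing inhibitor (at least 12 concentrations) in 50 mM Tris, 5% glycerol, 10 mM DTT, 0.6 mM LDAO, 4% DMSO. Reaction started with FRET substrate (final 200 nM), monitored kinetically (ex 485/em 530 nm). Three independent data sets; global Morrison fit for Ki.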

[6] = tested on: Hepatitis C virus; test: Antiviral activity against HCV genotype 1b Con1 harboring HCV genotype 1a H77 NS3 A156T mutant infected in human HuH7 cells assessed as inhibition of viral replication after 96 hrs by luciferase reporter gene assay; assay type: functional, cell-based, Hepacivirus hominis; conditions: genotype 1b Con1, Huh-7, 96 h
[7] = tested on: Hepatitis C virus; test: Antiviral activity against HCV genotype 1b Con1 harboring HCV genotype 1a H77 NS3 R155K mutant infected in human HuH7 cells assessed as inhibition of viral replication after 96 hrs by luciferase reporter gene assay; assay type: functional, cell-based, Hepacivirus hominis; conditions: genotype 1b Con1, Huh-7, 96 h
[8] = tested on: Hepatitis C virus; test: Antiviral activity against HCV genotype 1b Con1 harboring HCV genotype 1a H77 NS3 D168V mutant infected in human HuH7 cells assessed as inhibition of viral replication after 96 hrs by luciferase reporter gene assay; assay type: functional, cell-based, Hepacivirus hominis; conditions: genotype 1b Con1, Huh-7, 96 h

Row | SMILES | Ki [1] [nM] | EC50 [2] [nM] | Ki [3] [nM] | EC50 [4] [nM] | Ki [5] [nM] | EC50 [6] [nM] | EC50 [7] [nM] | EC50 [8] [nM]
1 | COc1ccc2nc(C)c(O[C@@H]3C[C@H]4C(=O)N[C@]5(C(=O)NS(=O)(=O)C6(C)CC6)C[C@H]5/C=C\CCCCC[C@H](NC(=O)OC(C)(C)C)C(=O)N4C3)nc2c1 | 3.6 | 0.3 | 119 | 2.37 | 52 | 1.57 | 0.8 | 1.6
2 | COc1ccc2nc(C(C)C)c(O[C@@H]3C[C@H]4C(=O)N[C@]5(C(=O)NS(=O)(=O)C6(C)CC6)C[C@H]5/C=C\CCCCC[C@H](NC(=O)OC5CCCC5)C(=O)N4C3)nc2c1 | 1.34 | 0.59 | – | 7.91 | 156 | 27.6 | 6.83 | 18.2
3 | CCc1nc2ccc(OC)cc2nc1O[C@@H]1C[C@H]2C(=O)N[C@]3(C(=O)NS(=O)(=O)C4(C)CC4)C[C@H]3/C=C\CCCCC[C@H](NC(=O)OC(C)(C)C)C(=O)N2C1 | 1.82 | 0.43 | 171 | 4.97 | 55.2 | 4.52 | 1.8 | 6.42
4 | COc1ccc2nc(C(F)(F)F)c(O[C@@H]3C[C@H]4C(=O)N[C@]5(C(=O)NS(=O)(=O)C6(C)CC6)C[C@H]5/C=C\CCCCC[C@H](NC(=O)OC5CCCC5)C(=O)N4C3)nc2c1 | 8.14 | 4.04 | 433 | 8.46 | 110 | 75.9 | 6.9 | 11.4
5 | COc1ccc2nc(C)c(O[C@@H]3C[C@H]4C(=O)N[C@]5(C(=O)NS(=O)(=O)C6(C)CC6)C[C@H]5/C=C\CCCCC[C@H](NC(=O)OC5CCCC5)C(=O)N4C3)nc2c1 | 1.13 | 0.13 | 121 | 2.16 | 36.3 | 3.99 | 1.09 | –
6 | COc1ccc2nc(C(F)(F)F)c(O[C@@H]3C[C@H]4C(=O)N[C@]5(C(=O)NS(=O)(=O)C6(C)CC6)C[C@H]5/C=C\CCCCC[C@H](NC(=O)OC(C)(C)C)C(=O)N4C3)nc2c1 | 5.77 | 1.52 | 231 | 8.64 | 118 | 20.5 | 2.3 | 8.31
7 | COc1ccc2nc(C(C)C)c(O[C@@H]3C[C@H]4C(=O)N[C@]5(C(=O)NS(=O)(=O)C6(C)CC6)C[C@H]5/C=C\CCCCC[C@H](NC(=O)OC(C)(C)C)C(=O)N4C3)nc2c1 | 0.58 | 1.86 | – | 11.9 | 211 | 21.2 | 4.14 | 18.1
8 | COc1ccc2nc(C(F)(F)F)c(O[C@@H]3C[C@H]4C(=O)N[C@]5(C(=O)NS(=O)(=O)C6CC6)C[C@H]5/C=C\CCCCC[C@H](NC(=O)OC(C)(C)C)C(=O)N4C3)nc2c1 | 13.3 | 1.98 | 344 | 16.8 | 157 | 36.2 | 3.45 | 17.1
9 | COc1ccc2nc(Cl)c(O[C@@H]3C[C@H]4C(=O)N[C@]5(C(=O)NS(=O)(=O)C6(C)CC6)C[C@H]5/C=C\CCCCC[C@H](NC(=O)OC5CCCC5)C(=O)N4C3)nc2c1 | 0.44 | 0.15 | 61 | 0.97 | 25.7 | 4.32 | 0.56 | 1.09
10 | COc1ccc2nc(Cl)c(O[C@@H]3C[C@H]4C(=O)N[C@]5(C(=O)NS(=O)(=O)C6CC6)C[C@H]5/C=C\CCCCC[C@H](NC(=O)OC(C)(C)C)C(=O)N4C3)nc2c1 | 1.07 | 0.16 | 67.5 | 1.42 | 39.8 | 16.2 | 0.44 | 0.73
11 | CCc1nc2ccccc2nc1O[C@@H]1C[C@H]2C(=O)N[C@]3(C(=O)NS(=O)(=O)C4CC4)C[C@H]3/C=C\CCCCC[C@H](NC(=O)OC3CCCC3)C(=O)N2C1 | 1.99 | 0.24 | – | 7.5 | 107 | 24.6 | 4.28 | 19.3
12 | CCc1nc2ccc(OC)cc2nc1O[C@@H]1C[C@H]2C(=O)N[C@]3(C(=O)NS(=O)(=O)C4CC4)C[C@H]3/C=C\CCCCC[C@H](NC(=O)OC3CCCC3)C(=O)N2C1 | 1.24 | 0.14 | 211 | 3.6 | 52.3 | 11.8 | 2.08 | 11.9
13 | COc1ccc2nc(C(F)(F)F)c(O[C@@H]3C[C@H]4C(=O)N[C@]5(C(=O)NS(=O)(=O)C6CC6)C[C@H]5/C=C\CCCCC[C@H](NC(=O)OC5CCCC5)C(=O)N4C3)nc2c1 | 7.55 | 4.86 | 757 | 15.1 | 115 | 117 | 7.97 | 24
14 | COc1ccc2nc(Cl)c(O[C@@H]3C[C@H]4C(=O)N[C@]5(C(=O)NS(=O)(=O)C6(C)CC6)C[C@H]5/C=C\CCCCC[C@H](NC(=O)OC(C)(C)C)C(=O)N4C3)nc2c1 | 1.11 | 0.18 | 53.6 | 1.07 | 77.7 | 8.86 | 0.4 | 0.49
15 | CCc1nc2ccc(OC)cc2nc1O[C@@H]1C[C@H]2C(=O)N[C@]3(C(=O)NS(=O)(=O)C4(C)CC4)C[C@H]3/C=C\CCCCC[C@H](NC(=O)OC3CCCC3)C(=O)N2C1 | 1.37 | 0.16 | 186 | 3.45 | 55.2 | 10.6 | 2.07 | 7.08
16 | COc1ccc2nc(C(C)C)c(O[C@@H]3C[C@H]4C(=O)N[C@]5(C(=O)NS(=O)(=O)C6CC6)C[C@H]5/C=C\CCCCC[C@H](NC(=O)OC5CCCC5)C(=O)N4C3)nc2c1 | 1.44 | 0.48 | – | 7.96 | 161 | 32.1 | 7.63 | 30.1
17 | COc1ccc2nc(C(C)C)c(O[C@@H]3C[C@H]4C(=O)N[C@]5(C(=O)NS(=O)(=O)C6CC6)C[C@H]5/C=C\CCCCC[C@H](NC(=O)OC(C)(C)C)C(=O)N4C3)nc2c1 | 4.27 | 1.43 | – | 15.3 | 239 | 25.7 | 5.02 | 23.7
18 | CCc1nc2ccccc2nc1O[C@@H]1C[C@H]2C(=O)N[C@]3(C(=O)NS(=O)(=O)C4CC4)C[C@H]3/C=C\CCCCC[C@H](NC(=O)OC(C)(C)C)C(=O)N2C1 | 7.18 | 0.46 | – | 8.55 | 190 | 10.6 | 1.81 | 14
